Entries after “also recorded” stand apart in the source; their conditions may differ.
Experiments:
[1] = system: Sap; settings: ref Korting et al., 1999; cited from earlier work
[2] = system: C. albicans SC5314; test: Electron microscopy of C. albicans; format: cell-based, Candida albicans; settings: 125 μg/ml, 24 h, 37 °C
Summary of the method: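 About 10^6 SC5314 cells/ml held with 125 μg/ml test compound for 24 h at 37 °C, beside an untreated control. Pellets fixed in 2.5% glutaraldehyde/2% formaldehyde (0.05 M phosphate, pH 7.3), post-fixed in 1% OsO4 and embedded in glycid ether. Sections of 20–30 nm stained with uranyl acetate and viewed by transmission EM.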

[3] = system: C. albicans; test: Annexin V-FITC / propidium iodide staining, apoptotic and necrotic marker; format: cell-based, Candida albicans
[4] = system: E. coli BL21; test: Broth microdilution, E. coli BL21; format: cell-based; settings: data not shown
[5] = system: TLR4 mRNA expression of epithelial cells; test: Epithelial TLR4 mRNA expression; format: cell-based, human; settings: 5 μg/ml, 12 h, n = 6
Summary of the method: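 Epithelial cells infected or not with C. albicans SC5314, with or without 5 μg/ml test compound, for 12 h. Total RNA extracted; cDNA made from 1 μg RNA with SuperScript III. qPCR run in duplicate using mean Ct, normalised to a housekeeping gene. Data are means±SD of duplicate assays from three experiments; 2-tailed paired t test, n = 6.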

[6] = system: C. albicans; test: Flow cytometric antimicrobial killing assay; format: cell-based, Candida albicans; settings: for depolarized fungal cells in a population: 1:6 diluted Schaedler broth, DiBAC4(3), flow cytometry, means of one representative experiment in triplicate; for antifungal activity compared between hGAPDH (2-32), LL-37 and hBD-3: 10 μg/ml each
Summary of the method: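 Candida albicans (strains 143, 277, 526 and SC5314; 1.5×10^6 cells) incubated at 37°C in 1:6-diluted Schaedler broth with test peptide or reference antimicrobial peptides at 10 μg/ml, dissolved in 0.01% acetic acid. Solvent-only controls. After 90 min, DiBAC4(3) membrane-potential dye added for 10 min; cells pelleted and resuspended in PBS. Percentage of depolarized cells counted by flow cytometry, 10,000 events per sample.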

[7] = system: P. aeruginosa PAO; test: Broth microdilution, P. aeruginosa PAO; format: cell-based; settings: data not shown
[8] = system: C. albicans; test: Radial diffusion test, C. albicans; format: cell-based, Candida albicans; settings: different media
[9] = target: Sap1p (Candida albicans, UniProt P0CY27); settings: as stated in abstract
Chain of Sap1p (P0CY27 51-391): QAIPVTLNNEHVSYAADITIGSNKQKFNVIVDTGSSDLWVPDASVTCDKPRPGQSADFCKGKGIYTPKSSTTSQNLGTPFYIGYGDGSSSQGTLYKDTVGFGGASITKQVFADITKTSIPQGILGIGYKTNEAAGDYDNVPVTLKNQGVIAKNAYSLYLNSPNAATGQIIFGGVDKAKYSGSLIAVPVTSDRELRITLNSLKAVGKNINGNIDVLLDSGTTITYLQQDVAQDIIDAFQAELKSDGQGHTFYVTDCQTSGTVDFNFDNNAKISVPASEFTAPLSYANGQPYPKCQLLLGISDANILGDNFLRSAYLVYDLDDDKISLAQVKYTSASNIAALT

[10] = system: RHE (TR146) infected with C. albicans SC5314; test: Histology of reconstituted human oral epithelium; format: cell-based; settings: 125 μg/ml, 18 h after infection with C. albicans SC5314
Summary of the method: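 Multilayer oral RHE infected with 2×10^6 C. albicans SC5314 in 3 g/l TSB/10 mM sodium phosphate, pH 7.2. Test compound at 5–125 μg/ml or none, for 12 and 18 h at 37 °C in 5% CO2 with 100% humidity. Light microscopy scored on 50 sections from five sites per epithelium.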

[11] = target: Sap2p (Candida albicans, UniProt P0CS83); test: Sap inhibition assay, Sap2; format: biochemical, C. albicans; settings: as stated in abstract
Chain of Sap2p (P0CS83 57-398): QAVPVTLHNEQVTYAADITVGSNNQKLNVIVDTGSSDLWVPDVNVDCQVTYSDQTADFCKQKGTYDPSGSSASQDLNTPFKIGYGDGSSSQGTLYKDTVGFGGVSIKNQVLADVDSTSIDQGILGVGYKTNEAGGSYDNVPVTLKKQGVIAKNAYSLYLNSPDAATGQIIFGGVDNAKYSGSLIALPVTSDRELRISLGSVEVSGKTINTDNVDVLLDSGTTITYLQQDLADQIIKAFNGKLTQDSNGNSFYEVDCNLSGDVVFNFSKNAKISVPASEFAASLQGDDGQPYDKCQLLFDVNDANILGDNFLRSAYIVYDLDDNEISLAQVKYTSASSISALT

[12] = system: E. coli; test: Flow cytometric antimicrobial killing assay; format: cell-based, E. coli ATCC 25922; settings: 90 min, 37°C
Summary of the method: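 E. coli ATCC 25922 (1.5×10^6 cells) in 1:6 diluted Schaedler broth at 37°C. Peptides dissolved in 0.01% acetic acid and added at 10 μg/ml; solvent served as viability control. After 90 min, DiBAC4(3) added for 10 min, cells spun and resuspended in PBS. Percentage of depolarised cells counted by flow cytometry over 10 000 events. One representative experiment run in triplicate.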

[13] = system: TR146 epithelial cells; test: LDH release by uninfected epithelial cells; format: cell-based, human
Summary of the method: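 TR146 buccal cells grown in DMEM with 10% FCS at 37°C, 5% CO2. Tests run in antibiotic-free medium with 5, 10, 50, 100 or 125 μg/ml test compound for 12 and 24 h. Damage read as LDH release. Standard LDH samples spiked with 5 and 125 μg/ml test compound checked for assay interference.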

[14] = system: C. albicans cells; format: cell-based, Candida albicans; settings: external (5 μg/ml) and endogenous peptide; oral RHE, 12 h; immunofluorescence
Summary of the method: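 Oral RHE infected with 2×10^6 C. albicans SC5314 in TSB/10 mM sodium phosphate, pH 7.2, with or without 5 μg/ml peptide, for 12 h. Tissue cryofixed; 5-μm sections fixed in PLP, blocked with donkey serum. Stained with affinity-purified rabbit anti-peptide antibody (1:50) and human anti-C. albicans serum (1:60), then Dylight 549/Cy5 secondaries and YOPRO nuclear stain. Confocal imaging at ×400 and ×250.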

[15] = system: P. aeruginosa clinical isolate; test: Broth microdilution, P. aeruginosa clinical isolate; format: cell-based; settings: data not shown
[16] = system: C. albicans; test: Broth microdilution, C. albicans; format: cell-based, Candida albicans; settings: data not shown
[17] = system: IL-8 secretion of epithelial cells; test: IL-8 secretion by epithelial cells; format: cell-based, human; settings: 5 μg/ml, 12 h, n = 6
Summary of the method: (§1)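 Epithelial cells infected or not with C. albicans SC5314, with or without 5 μg/ml test compound, for 12 h. Cytokine in culture supernatants measured by DuoSet sandwich ELISA. Data are means±SD of duplicate assays from three experiments; 2-tailed paired t test, n = 6.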

[18] = system: GM-CSF secretion of epithelial cells; test: GM-CSF secretion by epithelial cells; format: cell-based, human; settings: uninfected epithelial cells; 5 μg/ml; 12 h; n = 6
Summary of the method: as §1

[19] = system: GAPDH; settings: ref Mookherjee et al., 2009; cited from earlier work
[20] = system: C. albicans; settings: ref Wu et al., 1999, cited from earlier work
[21] = system: Sap2; settings: ref Wu et al., 1999, cited from earlier work
[22] = epithelial cells infected with C. albicans SC5314

In the case of `CC(C)(C)NC(=O)[C@@H]1CN(Cc2cccnc2)CCN1C[C@@H](O)C[C@@H](Cc1ccccc1)C(=O)N[C@H]1c2ccccc2C[C@H]1O` [indinavir], the “inhibition of Sap activity” value [1] is listed as “inhibit Sap activity”.

For `CC(C)(C)NC(=O)[C@@H]1C[C@@H]2CCCC[C@@H]2CN1C[C@@H](O)[C@H](Cc1ccccc1)NC(=O)[C@H](CC(N)=O)NC(=O)c1ccc2ccccc2n1` [saquinavir], the “inhibition of Sap activity” value [1] is listed as “inhibit Sap activity”.

For “GKVKVGVNGFGRIGRLVTRAAFNSGKVDIVA [hGAPDH (2-32)]”, the “ultrastructural changes of C. albicans morphology” value [2] was “distinct changes of the cell wall, plasma membrane and the cytoplasm; also recorded: enlargement of the fungal cytoplasmic vacuoles, disorganization of the internal organelles and the appearance of yeasts with an empty cytoplasm resembling necrotic ghost cells”, the “protoplasts with peripheral annexin V-FITC fluorescence (apoptosis)” value ([3]; 5 μg/ml, 1 h, 37°, 300 fungal cells) was 31% and the “cellular changes after longer treatment or higher doses” value ([3]; treated for longer time with 5 μg/ml or at higher doses) was “cellular changes characteristic of necrosis”. For the same compound, the “growth inhibition (MIC 100%)” value [4] was “micromolar concentrations”, the TLR4 expression [5, 22] was “increased” and the “TLR4 mRNA expression” value ([5]; uninfected epithelial cells, vs PBS treated controls) was “increased”. The “dose dependence of antifungal effect” value ([6]; C. albicans SC5314, 5, 10, 50, 100 and 125 μg/ml, 90 min) was “dose dependent”, the “effectiveness in killing assay” value ([6]; C. albicans, 5 μg/ml) was “not very effective” and the “depolarized fungal cells in a population” value ([6]; C. albicans, 10 µg/ml (3.1 µM), 90 min, 37°C) was 45%. For the same compound, the “antifungal activity compared between hGAPDH (2-32), LL-37 and hBD-3” value ([6]; C. albicans, 90 min, 37°C) was “not significantly different”, the “depolarized fungal cells in a population” value ([6]; C. albicans, 100 µg/ml, 90 min, 37°C) was 90% and the “depolarizing of the fungi in a population” value ([6]; two of the four tested C. albicans strains, 10 μg/ml, 90 min, 37°C) was “approximately 50%”. For the same compound, the “sensitivity of C. albicans strains” value ([6]; two other of the four tested C. albicans strains, 10 μg/ml, 90 min, 37°C) was “slightly lower sensitivity”, the “growth inhibition (MIC 100%)” value [7] was “micromolar concentrations” and the antifungal activity [8] was “antifungal activity was also demonstrated”. For the same compound, the “ED50, inhibition of Sap activity” value [9] was 160 µg/mL, the “morphological alterations of infected RHE” value [10] was “far less marked morphological alterations” and the “number of yeast cells on the mucosal surface” value [10] was “decreased”. The “spongiosis and invasion of keratinocytes by yeast cells” value [10] was “inhibited”, the “edema in infected RHE” value ([10]; uppermost keratinocyte layers) was “mild edema” and the “ED50, inhibition of Sap activity” value [11] was 200 µg/mL. The “antibacterial activity compared with LL-37 and hBD-3” value ([12]; 10 μg/ml each) was “less active against E. coli”, the antibacterial activity ([12]; 10 μg/ml, 1:6 diluted Schaedler broth) was “potent antibacterial activity” and the toxic mucosal effects ([13]; low concentrations) was “without any toxic mucosal effects”. The “toxicity on mammalian cells” value ([13]; uninfected epithelial cells, LDH release) was “low toxicity”, the “affinity to C. albicans cells” value [14] was “strong affinity” and the “internalization by fungal cells” value [14] was “internalization by the fungal cells”. For the same compound, the “growth inhibition (MIC 100%)” value [15] was “micromolar concentrations”, the “growth inhibition (MIC 100%)” value [16] was “micromolar concentrations” and the IL-8 secretion [17, 22] was “even increased”. For the same compound, the IL-8 secretion ([17]; uninfected epithelial cells) was “increased secretion” and the GM-CSF secretion [18] was “increased secretion”.

For “LL-37: antimicrobial peptide LL-37 (Innovagen, Lund, Sweden); human cathelicidin (LLGDFFRKSKEKIGKEFKRIVQRIKDFLRNLVPRTES; Antibacterial peptide LL-37; UniProt P49913 134-170, looked up)”, the “GAPDH as mononuclear cell receptor” value [19] is given as “GAPDH is relevant for the functioning”.

In the case of “hBD-3: antimicrobial peptide hBD-3 (Peptide Institute, Osaka, Japan) (GIINTLQKYYCRVRGGRCAVLSCLPKEEQIGKCSTRGRKCCRRKK; UniProt P81534 23-67, looked up) [reference compound]”, the “antifungal activity compared between hGAPDH (2-32), LL-37 and hBD-3” value ([6]; C. albicans, 90 min, 37°C) is reported as “not significantly different”.

For “lysozyme: antimicrobial protein ubiquitous in human mucosal secretions such as saliva”, the “killing of C. albicans” value ([20]; higher concentrations) is given as “killing the organism”, the “growth of C. albicans” value [20] is given as “inhibited the growth” and the “production of Sap” value ([21]; lower concentrations) is given as “decreasing the production”. The “secretion of the isoenzyme Sap2” value [21] was “decreased”.

— paper PMC3488162 (The Journal of investigative dermatology, 2012)
